Measured values from ChEMBL document CHEMBL1155878, “Substituted 6-phenyl-2-naphthols. Potent and selective nonsteroidal inhibitors of 17beta-hydroxysteroid dehydrogenase type 1 (17beta-HSD1): design, synthesis, biological evaluation, and pharmacokinetics” (J Med Chem, 2008).
Each block holds one compound with its values, some of them ahead of it. Active and inactive are the calls of the source. The calls are words filed in the database; no cut-off is given here.

Columns and labels:
[1] = target: T1, 17-beta-hydroxysteroid dehydrogenase type 1 (Homo sapiens) (UniProt P14061); test: Inhibition of human placental 17beta-HSD1 assessed as conversion of [3H]estrone to [3H]17beta-estradiol at 1 uM
T1 sequence (whole entry): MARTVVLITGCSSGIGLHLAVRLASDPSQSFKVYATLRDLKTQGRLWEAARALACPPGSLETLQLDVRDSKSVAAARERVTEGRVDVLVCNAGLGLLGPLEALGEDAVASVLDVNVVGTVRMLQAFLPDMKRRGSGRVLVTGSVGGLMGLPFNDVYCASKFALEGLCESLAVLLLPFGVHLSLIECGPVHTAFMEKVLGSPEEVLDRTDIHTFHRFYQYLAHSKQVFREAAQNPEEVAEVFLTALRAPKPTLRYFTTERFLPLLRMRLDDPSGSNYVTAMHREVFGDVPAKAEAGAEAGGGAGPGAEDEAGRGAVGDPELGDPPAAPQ
Outline: (§1)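 Cytosolic enzyme from human placenta, purified by ammonium sulfate precipitation, with NADH 500 µM. Incubated at 37 °C in 50 mM phosphate buffer with 20% glycerol and 1 mM EDTA, 1% DMSO final. Started with [3H]E1 (500 nM final) and stopped with HgCl2 after 10 min. Ether extraction, then HPLC with radioflow detection of E1/E2. Result is % inhibition = 100 − % conversion, from ≥3 independent experiments.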

[2] = target: T1, 17-beta-hydroxysteroid dehydrogenase type 1 (Homo sapiens); test: Inhibition of human placental 17beta-HSD1 assessed as conversion of [3H]estrone to [3H]17beta-estradiol at 100 nM; outline: as §1
[3] = test system: T47C; test: Stimulation of human […] cell proliferation at 0.1 nM after 8 days by MTT assay; type: functional, cell-based
[4] = target: T2, 17-beta-hydroxysteroid dehydrogenase type 2 (Homo sapiens, UniProt P37059); test: Inhibition of human placental 17beta-HSD2 assessed as conversion of [3H]17beta-estradiol to [3H]estrone
T2 sequence (P37059 whole entry): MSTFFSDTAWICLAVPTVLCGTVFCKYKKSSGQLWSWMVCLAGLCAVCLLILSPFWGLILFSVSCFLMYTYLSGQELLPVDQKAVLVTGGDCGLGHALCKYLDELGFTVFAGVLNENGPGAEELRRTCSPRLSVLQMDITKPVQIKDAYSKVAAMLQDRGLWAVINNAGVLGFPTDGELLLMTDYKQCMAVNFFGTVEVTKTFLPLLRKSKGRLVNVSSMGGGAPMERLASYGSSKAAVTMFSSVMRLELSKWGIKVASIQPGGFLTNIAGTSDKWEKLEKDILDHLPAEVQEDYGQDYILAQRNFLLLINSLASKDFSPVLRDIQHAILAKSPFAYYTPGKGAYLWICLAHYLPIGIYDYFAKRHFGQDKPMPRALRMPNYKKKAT
Outline: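 Human placental microsomal fraction incubated with NAD+ (1500 µM), test compound and unlabeled plus [3H]E2 (final 500 nM) for 20 min at 37 °C. The reaction was stopped with HgCl2 and extracted with ether. E1 and E2 were separated by HPLC with radioflow detection. Percent conversion was used to derive inhibition. Values are the mean of three determinations; IC50 was measured for selected compounds.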

[5] = target: T3, 17-beta-hydroxysteroid dehydrogenase type 1 (Homo sapiens, UniProt P14061); test: Inhibition of human placental 17beta-HSD1 assessed as conversion of [3H]estrone to [3H]17beta-estradiol
T3 sequence (P14061 whole entry): T1 sequence (whole entry)

[6] = test system: Rattus norvegicus; test: Tlast in Wistar rat at 10 mg/kg, po; type: ADME, organism-based; set-up: dose 10 mg/kg, route oral; details: in vivo
Outline: (§2)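 Four adult male Wistar rats per group given 10 mg/kg orally in labrasol/water (1:1), cassette dosing. Rats were jugular-cannulated under ketamine/xylazine and sampled freely moving at 1, 2, 3, 4, 6, 8, 10 and 24 h. Plasma stored at -20 °C and quantified by HPLC-MS/MS (ESI triple quadrupole).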

[7] = test system: Rattus norvegicus; test: Clast in Wistar rat at 10 mg/kg, po; type: ADME, organism-based; set-up: dose 10 mg/kg, route oral; details: in vivo; outline: as §2
[8] = Tmax in Wistar rat at 10 mg/kg, po; type: ADME, organism-based; set-up: dose 10 mg/kg, route oral; details: in vivo; outline: as §2
[9] = Stimulation of human […] cell proliferation at 100 nM after 8 days by MTT assay relative to 17-beta estradiol; type: functional
[10] = Cmax in Wistar rat at 10 mg/kg, po; type: ADME, organism-based; set-up: dose 10 mg/kg, route oral; details: in vivo; outline: as §2
[11] = Terminal half life in Wistar rat at 10 mg/kg, po; type: ADME, organism-based; set-up: dose 10 mg/kg, route oral; details: in vivo; outline: as §2
[12] = AUC (0 to infinity) in Wistar rat at 10 mg/kg, po; type: ADME, organism-based; set-up: dose 10 mg/kg, route oral, time infinity; details: plasma; outline: as §2
[13] = AUC (0 to tlast) in Wistar rat at 10 mg/kg, po; type: ADME, organism-based; set-up: dose 10 mg/kg, route oral; details: plasma; outline: as §2
[14] = target: T4, 17-beta-hydroxysteroid dehydrogenase type 2 (Homo sapiens) (UniProt P37059); test: Inhibition of human recombinant expressed in Sf9 cells 17beta-HSD2 assessed as conversion of [3H]17beta-estradiol to [3H]estrone at 1 uM
T4 sequence (whole entry): T2 sequence (P37059 whole entry)
Outline: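 Microsomes from Sf9 cells infected with baculovirus. Incubated with 30 nM [3H]E2 and 1 mM NAD+ in 20 mM KH2PO4, pH 7.4, for 30 min at room temperature, with 1% DMSO. Stopped with 10% trichloroacetic acid. E1/E2 radioactivity used for conversion; inhibition = 100 − % conversion, from two independent experiments.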

Compound: N#Cc1cc(-c2cccc(O)c2)cc2ccc(O)cc12
inhibition [1]: 53%
inhibition [2]: inactive

Compound: C[C@]12CC[C@@H]3c4ccc(O)cc4CC[C@H]3[C@@H]1CC[C@@H]2O
Activity [3]: Active

Compound: N#Cc1cc(O)cc2ccc(-c3cccc(O)c3)cc12
inhibition [1]: 99%
inhibition [2]: 73%

Compound: Cc1nnc(NC(=O)c2c(O)ccc3cc(-c4cccc(O)c4)ccc23)s1
inhibition [1]: 73%

Compound: Oc1cccc(-c2ccc3cc(O)ccc3c2)c1
tz [6]: 24 h
Cz [7]: 159 ng/mL
Tmax [8]: 6 h
Activity [9]: 41%
Cmax [10]: 2230 ng/mL
half-life [11]: 4 h
AUC(0-inf) [12]: 30700 ng·h/mL
AUC(0-t) [13]: 29700 ng·h/mL

Compound: CNC(=O)CCc1c(O)ccc2cc(-c3cccc(O)c3)ccc12
inhibition [14]: 36%

Now from value to compound, other results behind:

Activity [1]: inactive
Activity [2]: inactive
Compound: O=C(Nc1ncccn1)c1c(O)ccc2cc(-c3cccc(O)c3)ccc12

Activity [1]: inactive
Activity [2]: inactive
Compound: O=C(Nc1ccccn1)c1c(O)ccc2cc(-c3cccc(O)c3)ccc12

IC50 [4]: 639 nM
IC50 [5]: 40 nM
Compound: Oc1cccc(-c2ccc3c(Br)c(O)ccc3c2)c1

inhibition [1]: 75%
Compound: Cc1ccc(S(=O)(=O)c2c(O)ccc3cc(-c4cccc(O)c4)ccc23)cc1

tz [6]: 24 h
Cz [7]: 115 ng/mL
Tmax [8]: 4 h
Cmax [10]: 860 ng/mL
half-life [11]: 6 h
AUC(0-inf) [12]: 12700 ng·h/mL
IC50 [5]: 20 nM
AUC(0-t) [13]: 11700 ng·h/mL
Compound: Oc1cccc(-c2ccc3c(-c4ccccc4)c(O)ccc3c2)c1
Activity [9]: 39%

inhibition [1]: 33%
Compound: O=S(=O)(c1ccccc1)c1c(O)ccc2cc(-c3cccc(O)c3)ccc12
